The values that follow come from ChEMBL document CHEMBL3808338, “Combined inhibition of the EGFR/AKT pathways by a novel conjugate of quinazoline with isothiocyanate” (Eur J Med Chem, 2016).

The IC50 is the concentration that gives 50% inhibition.

For data set [1], the system named is A-431. The data set is described as follows: Induction of apoptosis in human A431 cells assessed as DNA fragmentation at 2 uM after 24 hrs by ELISA analysis. Type of data set: functional. The method, boiled down: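 A431 cells seeded at 5x10³ cells/well, then exposed to compound for 24 h at 37°C, 5% CO₂. Nucleosomal DNA fragmentation in lysate supernatants quantified by sandwich ELISA with anti-histone-biotin and anti-DNA-peroxidase antibodies and ABTS substrate (20 min), read at 405 nm. Expressed as fold increase, treated over untreated absorbance.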
For orientation: ELISA stands for enzyme-linked immunosorbent assay.

Data set [2] deals with T1, Epidermal growth factor receptor (Homo sapiens, UniProt P00533). The settings on record: A-431, 10 uM.
For data set [3], the system named is A-431. The data set is described as follows: Antiproliferative activity against human A431 cells assessed as cell growth inhibition after 72 hrs by MTT assay. The format is functional, cell-based. The settings on record: A-431, 72 h. The method, boiled down: (§1)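 A431 or HaCaT cells seeded at 1x10⁴ cells/well, incubated 24 h, then exposed to 0.03-30 µM for 72 h at 37°C, 5% CO₂. MTT (5 mg/ml in PBS) for 4 h after a PBS wash, formazan dissolved in isopropanol, read at 405 nm. Viability expressed as % of untreated cells; IC₅₀ taken from at least three independent dose-response curves.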

Another data set relates to HaCaT. The data set can be described thus: Antiproliferative activity against human HaCaT cells assessed as cell growth inhibition after 72 hrs by MTT assay. Type of data set: functional, cell-based. A digest of the protocol: as §1
The subject of data set [4] is A-431. The data set is described as follows: Effect on total Akt levels in human A431 cells after 2 hrs by ELISA analysis. The format is cell-based. The settings on record: a-431, 2 h.
The target in data set [5] is T1, Epidermal growth factor receptor. The data set can be described thus: Inhibition of EGFR-TK in human A431 cell lysate assessed as reduction in EGF stimulated kinase activity after 60 mins using biotinylated peptide substrate by ELISA. The format is cell-based, A-431.
Data set [6] shares this target. The settings on record: A-431, 2 uM.
Data set [7] is described as follows: Antiproliferative activity against human HGF assessed as cell growth inhibition at 30 uM after 72 hrs by MTT assay. The settings on record: HGF cells, read-out: GI. The method, boiled down:
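Gingival fibroblasts were grown from healthy-donor biopsies of permanent molars in DMEM/F12 with 10% FCS, then seeded at 1x10⁴ cells/well. After 24 h, cells were treated for 72 h at 37°C, 5% CO₂. Read-out was MTT with isopropanol solubilization at 405 nm, expressed as % of untreated cells.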
For orientation: Tetrazolium assays rely on reduction of a dye to a coloured formazan, in cell work by metabolically active cells.

Data set [8] is described as follows: Chemical stability of the compound in phosphate buffer assessed as degradation at 2 uM at pH 7.2 after 0.5 to 24 hrs by HPLC analysis. The format is physicochemical. The settings on record: pH 7.2, 2 µM. A digest of the protocol:
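Test solutions (2 µM) made from a 1 mg/mL DMSO stock diluted into pH 7.2 phosphate buffer and held at 37°C. Aliquots analysed by HPLC with diode-array detection on a phenyl-hexyl column at 0, 0.5, 2, 4 and 24 h.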

Data set [9] concerns the target T1, Epidermal growth factor receptor. The data set can be described thus: Inhibition of EGFR-TK in human A431 cell lysate assessed as reduction in EGF stimulated kinase activity at 20 uM after 60 mins using biotinylated peptide substrate by ELISA. The settings on record: A-431. Type of data set: cell-free. The method, boiled down: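 A431 cells seeded at 4x10⁶ per 100-mm dish and stimulated with EGF (100 nM) for 60 min with or without compound. Tyrosine kinase activity in lysates measured by direct colorimetric ELISA using a biotinylated peptide substrate and an anti-phosphotyrosine-HRP antibody.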

The source made the active and inactive calls. The calls are words filed in the database; no cut-off is given here. A value given as a limit tells only on which side of the number the result lay.

T1 sequence (P00533 whole entry): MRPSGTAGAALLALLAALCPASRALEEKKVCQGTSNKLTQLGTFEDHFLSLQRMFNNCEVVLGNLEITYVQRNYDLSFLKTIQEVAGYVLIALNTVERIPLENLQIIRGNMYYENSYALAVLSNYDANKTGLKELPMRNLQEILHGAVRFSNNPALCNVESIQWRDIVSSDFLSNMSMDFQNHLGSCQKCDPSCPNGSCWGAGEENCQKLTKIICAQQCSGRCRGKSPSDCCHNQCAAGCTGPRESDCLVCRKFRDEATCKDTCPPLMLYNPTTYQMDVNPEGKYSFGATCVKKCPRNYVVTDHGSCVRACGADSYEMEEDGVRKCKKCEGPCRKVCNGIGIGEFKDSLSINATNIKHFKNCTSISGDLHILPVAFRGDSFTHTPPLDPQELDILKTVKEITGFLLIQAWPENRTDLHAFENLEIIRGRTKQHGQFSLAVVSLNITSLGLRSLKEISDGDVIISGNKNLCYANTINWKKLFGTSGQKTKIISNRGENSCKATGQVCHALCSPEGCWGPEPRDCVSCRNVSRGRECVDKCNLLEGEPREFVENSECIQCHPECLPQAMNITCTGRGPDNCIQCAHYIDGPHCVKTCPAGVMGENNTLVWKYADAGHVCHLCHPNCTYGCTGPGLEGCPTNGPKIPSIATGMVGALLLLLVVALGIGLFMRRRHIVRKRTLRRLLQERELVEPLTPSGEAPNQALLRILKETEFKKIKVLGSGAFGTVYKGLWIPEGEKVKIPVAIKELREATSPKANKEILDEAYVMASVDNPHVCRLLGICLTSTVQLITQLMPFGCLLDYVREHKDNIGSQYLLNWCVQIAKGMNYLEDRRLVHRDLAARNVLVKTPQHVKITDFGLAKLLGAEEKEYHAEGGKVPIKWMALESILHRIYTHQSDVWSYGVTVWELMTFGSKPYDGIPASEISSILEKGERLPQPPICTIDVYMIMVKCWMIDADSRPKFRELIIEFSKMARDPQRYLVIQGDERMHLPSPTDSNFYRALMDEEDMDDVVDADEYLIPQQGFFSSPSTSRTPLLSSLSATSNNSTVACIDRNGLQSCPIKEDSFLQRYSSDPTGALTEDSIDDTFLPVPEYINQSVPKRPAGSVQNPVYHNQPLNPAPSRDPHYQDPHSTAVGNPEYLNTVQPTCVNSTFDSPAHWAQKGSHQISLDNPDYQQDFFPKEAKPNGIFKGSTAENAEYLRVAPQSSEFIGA

As to `CC[C@@]1(O)C(=O)OCc2c1cc1n(c2=O)Cc2cc3ccccc3nc2-1` [CAMPTOTHECIN], the Activity in the data set on A-431 [1] is 65%.
Take `S=C=Nc1ccc2ncnc(Nc3cccc(Br)c3)c2c1`: the inhibition in data set [2] came out at 89%. Besides, the concentration for half-maximal inhibition (IC50) in the data set with A-431 [3] is 2.04 µM; with HaCaT, 2.62 µM; in [5], 0.88 µM. Also, the Activity result is listed as “Non-toxic” with A-431 [4] and 40% in the data set with A-431 [1]. Moreover, in [6], the inhibition result is “Active”. Moreover, in data set [7], the inhibition at 72 h, 30 µM was less than 50%. In addition, the Stability entry in [8] is given as “Stable”.
For `O=C(CCCCCN=C=S)Nc1ccc2ncnc(Nc3cccc(Br)c3)c2c1`, the IC50 in the data set on A-431 [3] came to 14.4 µM; in the data set with HaCaT, 16.5 µM. The inhibition in data set [9] is less than 50%. Also, the inhibition at 72 h, 30 µM in data set [7] is less than 50%. For the same compound, the Stability result in [8] is “Stable”.
`O=C(CCCCCCN=C=S)Nc1ccc2ncnc(Nc3cccc(Br)c3)c2c1`: the values for the 50% inhibitory concentration (IC50) in the data set on A-431 [3] and with HaCaT were 16.1 µM and 17.3 µM, respectively. In data set [9], the inhibition is less than 50%.
For `O=C(CCCN=C=S)Nc1ccc2ncnc(Nc3cccc(Br)c3)c2c1`, the results for the half-maximal inhibitory concentration (IC50) with A-431 [3] and in the data set with HaCaT were 17.1 µM and 16.3 µM, respectively. Besides, the inhibition in data set [9] is less than 50%. For the same compound, the inhibition at 72 h, 30 µM in [7] was less than 50%.
On to `O=C(CCN=C=S)Nc1ccc2ncnc(Nc3cccc(Br)c3)c2c1`, for which the figures for the 50% inhibitory concentration (IC50) in the data set on A-431 [3] and in the data set with HaCaT were 17.1 µM and 18.9 µM, respectively. The inhibition in data set [9] is less than 50%.
`C=CC(=O)Nc1ccc2ncnc(Nc3cccc(Br)c3)c2c1`: the Activity with A-431 [1] worked out at 48%.
Turning to `Nc1ccc2ncnc(Nc3cccc(Br)c3)c2c1`, the IC50 with A-431 [3] is 11.1 µM; in the data set on HaCaT, 14.3 µM. Besides, the inhibition at 72 h, 30 µM in data set [7] is less than 50%.
Take `O=C(CCCCN=C=S)Nc1ccc2ncnc(Nc3cccc(Br)c3)c2c1`: the results for the IC50 in the data set with A-431 [3] and in the data set with HaCaT were 16.3 µM and 18.2 µM, respectively. In [9], the inhibition is less than 50%.
For the compound `C[S+]([O-])CCCCN=C=S` (centres undefined) [SULFORAPHANE], the results for the IC50 (with A-431 [3]; in data set [5]) were 15.8 µM and 9 µM, respectively.
